In the library only some 0.78% were active in any assay of this set; here they are far more common.
Htt clearance = mutant huntingtin protein clearance; inhibition, % at 1.5 µM; 47,000 tested, 0.42% active; HeLa Exon1htt(103Q)mCFP, aggregate imaging; zero = plate's median compound well;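 active means inhibition of aggregate fluorescence above about 70%, also judged a hit by eye on the cell image, limit read from the data, passing the limit was not always enough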;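 further: cells exposed to compound for three days before fixation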
MMP-13 inhibitor = blocks human MMP13 activity; MMP-13 fTHP FRET cleavage, Mca fluorescence; P45452; inhibition, % at 4 µM; 65,000 tested, 0.07% active; AID 570;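 active means inhibition above the mean of compound-free control plate wells plus 3 SD, cut at about 14% in these data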;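 further: 0% = DMSO wells and 100% = wells with reference MMP-13 inhibitor after basal subtraction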
S1P3 ag = agonists of human S1P3 receptor. 60,000 tested, 0.1% active. activation, % at 4.5 µM. Q99500. S1P3 NFAT-BLA reporter cells, agonism, FRET ratio; relative to 1 µM S1P, basal subtracted;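 active means activation above the screen-wide mean plus 3 SD, cut at about 4.5% in these data, passing the limit was not always enough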
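material = human S1P3 NFAT-BLA reporter CHO cells | schedule = 4 h compound at 37 °C, 2 h substrate at RT | measured by = fluorescent BLA substrate, ex 405 nm, em 460/535 nm ratio | controls = 1 µM S1P reference | replication = primary once, confirmation triplicate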
S1P1 ag-PAM = S1P1 (human) agonism or agonism potentiation; activation, % at 9.5 µM; S1P1 CRE-bla cells, forskolin, beta-lactamase FRET, potentiator mode; S1P1 agonist co-added at EC20, 2 nM; 100% = saturating reference agonist, 0% = basal; 56,000 tested, 0.57% active; P21453;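 active means activation above a cutoff set at the mean activation of all tested compounds plus 3 SD, cut at about 54% in these data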;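 further: forskolin at 4 µM as EC80 and the EC20 agonist is SEW2871; 100% = SEW2871 at its EC100 plus forskolin at EC80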
Target sequence (P21453 whole entry, looked up): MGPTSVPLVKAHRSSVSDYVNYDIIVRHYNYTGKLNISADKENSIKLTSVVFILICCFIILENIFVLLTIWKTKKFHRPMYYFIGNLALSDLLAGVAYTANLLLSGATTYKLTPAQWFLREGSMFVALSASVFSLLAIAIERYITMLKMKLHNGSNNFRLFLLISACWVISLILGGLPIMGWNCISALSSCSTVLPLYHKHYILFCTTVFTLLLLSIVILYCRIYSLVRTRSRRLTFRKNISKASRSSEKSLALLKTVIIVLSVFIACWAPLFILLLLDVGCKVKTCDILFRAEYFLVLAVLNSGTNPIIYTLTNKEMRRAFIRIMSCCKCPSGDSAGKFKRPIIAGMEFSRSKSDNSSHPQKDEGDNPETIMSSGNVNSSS
Numbers without * were called inactive; i = inactive; . = not tested or not shown.

SMILES	Htt clearance	MMP-13 inhibitor	S1P3 ag	S1P1 ag-PAM
Cc1nnc(SCC(=O)NC(C)(C)C)n1CCc1ccccc1	.	0.5	0.1	-9.2
CN=C(NC#N)SCC(=O)c1ccc(Cl)cc1Cl	-6.6	-9.1	-0.3	81.7*
Cc1cc(C)c(C)c(OCc2nc(-c3cccnc3)no2)c1	13.7	0.9	-1.2	26.1
Cc1cccc(-c2nc(C#N)c(NC3CCCCC3)o2)c1	-8.0	-161.3	-3.6	68.5*
COC(=O)CS(=O)(=O)c1nnc([C@H](Cc2ccccc2)NC(=O)OC(C)(C)C)o1	-66.6	-4.0	-1.4	55.6*
CCC(Oc1nc2ccccc2nc1-c1ccccc1NC(C)=O)C(=O)c1ccccc1 (stereo not drawn)	-2.2	.	.	.
c1ccc(C(Cc2nc(-c3ccncc3)no2)c2ccccc2)cc1	10.7	2.7	42.0*	.
CN(Cc1nc(-c2ccncc2)no1)S(=O)(=O)c1ccccc1	-52.7	5.3	0.1	-5.3
Cc1ccc(-c2nn3c(C)nnc3c3ccccc23)cc1S(=O)(=O)N(C)CCO	-16.4	.	.	.
Cn1cnnc1SC(C(=O)Nc1cccc(C(F)(F)F)c1)c1ccccc1 (stereo not drawn)	4.4	.	.	.
Cc1cc2c(=O)n(CC(=O)NCC(=O)N3CCN(Cc4ccccc4)CC3)cnc2s1	.	1.5	-1.0	1.3
Cc1ccc(C(=O)Nc2ccc3cn[nH]c3c2)cc1S(=O)(=O)N1CCCCC1	15.9	.	.	.
Clc1cccc(-c2nnc(SCc3nc4ccccc4[nH]3)n2Cc2ccco2)c1	22.4	2.8	0.3	-16.3
c1ccc(-c2ccc(-c3nc(-c4ccncc4)no3)cc2)cc1	.	3.0	-1.4	84.7*
CCN1CCN(CCNC(=O)C2CCCN(Cc3nc(-c4cccc(Cl)c4)oc3C)C2)CC1 (stereo not drawn)	.	-1.8	-1.1	7.0
COc1ccc(-c2cc(C(=O)N3CCN(C(c4ccccc4)c4ccccc4)CC3)no2)cc1OC	.	-4.3	-0.4	-0.4
c1ccc(-c2nc(-c3ccncc3)no2)cc1	12.6	6.5	-0.4	.
CC(C)c1cc(C(=O)N2CCN(C(c3ccccc3)c3ccccc3)CC2)no1	.	6.2	-0.2	75.6*
Nc1nonc1C(=O)NCCNCc1cc(Br)ccc1OCc1ccccc1F	26.8	6.9	-2.4	77.9*
Cc1nnc(SCC(N)=O)n1CCc1ccccc1	71.4*	.	.	.
c1ccc(-c2ccc(-c3nc(-c4cccnc4)no3)cc2)cc1	.	-24.8	-1.0	81.5*
CCCCc1ccc(-c2nc(-c3ccncc3)no2)cc1	.	-4.0	.	.
Cc1ccc2nc3c(cc(C#N)c(=O)n3-c3nccs3)c(=O)n2c1	.	i	12.0*	-110.4
CCOC(=O)N1CCC(NC(=O)C2CCCN(Cc3nc(-c4cccc(Cl)c4)oc3C)C2)CC1 (stereo not drawn)	.	-5.0	-1.9	102.8*
CCc1ccc(-c2nc(-c3ccncc3)no2)cc1	-56.1	2.1	-0.8	76.0*
SMILES	Htt clearance	MMP-13 inhibitor	S1P3 ag	S1P1 ag-PAM
COc1ccc(-c2cc(C(=O)N3CCN(C(c4ccccc4)c4ccccc4)CC3)no2)cc1	9.1	6.7	-1.2	-9.2
O=c1cc(-c2ccccc2)[nH]n1-c1ccc([N+](=O)[O-])cc1	50.3	.	.	.
CC(=O)N1CN(Cc2ccccn2)Cc2c1sc1c2CCCC1	82.8*	-1.8	0.3	-7.4
COc1ccc(CN2CCN(C)CC2)cc1OCc1ccccc1	74.1*	4.0	-0.3	.
CCCn1c(NC(=O)c2ccc(Cl)c(S(=O)(=O)N3CCCC3)c2)nc2ccccc21	48.5	5.2	-1.9	47.7
COc1cccc(N2CCN(c3ncnc4c3[nH]c3ccc(F)cc34)CC2C)c1 (stereo not drawn)	.	-2.1	-8.3	115.2*
O=C(N1CCOCC1)N1CCN(C(=O)N2CCOCC2)CC1	42.1	.	.	.
Cc1ccc(OCc2nc(-c3ccccc3)no2)c(C)c1	-18.1	3.4	-0.9	77.8*
CN1CCN(c2ccc([N+](=O)[O-])c(-n3nc(-c4ccccc4)c4ccccc4c3=O)c2)CC1	31.5	.	.	.
Clc1ccc(OCc2nnc(SCc3nc4ccccc4[nH]3)n2Cc2ccco2)cc1	-11.1	3.2	-0.8	61.0*
O=C(c1cc(-c2ccco2)on1)N1CCN(C(c2ccccc2)c2ccccc2)CC1	-4.6	2.4	0.1	59.8*
CCOc1ccc(-c2nc(-c3cccnc3)no2)cc1	37.8	.	.	.
Cc1ccc2nc3c(cc(C#N)c(=O)n3CCN3CCOCC3)c(=O)n2c1	.	-48.7	-0.7	-10.4
COC(=O)c1cccc(NC(=O)CCCOc2cccc(C)c2)c1	46.8	.	.	.
COc1ccccc1Oc1cc(C#N)c(C#N)cc1-n1nnc2ccccc21	26.5	4.1	19.7*	14.6
CC(C)C(NC(=O)c1ccccc1)c1nnc(SCC(=O)Nc2nccs2)n1C (stereo not drawn)	-3.3	.	.	.

Source: PubChem (several laboratories)
